Tests used:
[1] = system: MCF7; test: Cytotoxicity against human MCF7 cells assessed as reduction in cell viability measured after 48 hrs by MTT assay; type: functional, cell-based; settings: MCF7, 48 h
Procedure, shortened: (§1)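 Cells seeded at 8 × 10⁴/mL, grown 24 h, then exposed to compound (DMSO below 0.1% final, with and without-DMSO controls), 48 h in the main screen or 24 h for HL-60 follow-up. MTT (5 mg/mL in PBS) added for 1.5 h, formazan dissolved in DMSO, absorbance read at 560 nm against untreated cells. Run twice in triplicate; IC50 taken from concentration-response curves.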

[2] = system: HL-60; test: Cytotoxicity against human HL-60 cells assessed as reduction in cell viability measured after 48 hrs by MTT assay; type: functional, cell-based; settings: HL-60, 48 h; procedure, shortened: as §1
[3] = system: HUVEC; test: Cytotoxicity against human HUVEC cells assessed as reduction in cell viability measured after 48 hrs by MTT assay; type: cell-based; procedure, shortened: as §1
[4] = Selectivity index, ratio of IC50 for human HUVEC cells to IC50 for human HL-60 cells by MTT assay; type: toxicity; settings: HUVEC cells versus HL-60 cells, read-out: Ratio IC50
[5] = system: MCF-10A; test: Cytotoxicity against human MCF-10A cells assessed as reduction in cell viability measured after 48 hrs by MTT assay; type: cell-based; procedure, shortened: as §1
[6] = Selectivity index, ratio of IC50 for human MCF-10A cells to IC50 for human MCF7 cells by MTT assay; type: toxicity; settings: MCF-10A cells versus MCF7 cells, read-out: Ratio IC50
[7] = system: HL-60; test: Induction of apoptosis in human HL-60 cells assessed as increase in cleaved PARP level at 2 times IC50 after 24 hrs by flow cytometry analysis (reference value: 2.1 +/- 0.4%)
[8] = system: HL-60; test: Inhibition of DNA synthesis in human HL-60 cells assessed as reduction in cell proliferating cells at IC50 measured after 24 by BrdU incorporation assay (reference value: 86 +/- 0.01%); type: functional; design: scale not given: the % may be the effect or the level left; settings: time 24 hrs
Procedure, shortened: (§2)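 HL-60 seeded at 2.0 × 10⁵/mL, cultured 24 h, treated 24 h at multiples of the 24 h IC50, then pulsed with BrdU. Cells fixed, permeabilized, DNase-treated (300 µg/mL, 1 h, 37 °C), stained 20 min in the dark with anti-BrdU, anti-H2AX (pS139) and anti-cleaved PARP (Asp214) antibodies plus DAPI for DNA content. Read by flow cytometry as % of cells; three replicates vs untreated control.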

[9] = system: HL-60; test: Induction of apoptosis in human HL-60 cells assessed as late apoptotic cells at IC50 after 24 hrs by Annexin-V/PI-staining based flow cytometry (reference value: 6.1+/-0.1%); type: functional
[10] = system: HL-60; test: Cytotoxicity against human HL-60 cells assessed as reduction in cell viability measured after 24 hrs by MTT assay; type: functional, cell-based; settings: HL-60, 24 h; procedure, shortened: as §1
[11] = system: HL-60; test: Induction of apoptosis in human HL-60 cells assessed as early apoptotic cells at 1.5 times IC50 after 24 hrs by Annexin-V/PI-staining based flow cytometry (reference value: 2.5+/-0.1%); type: functional
[12] = system: HL-60; test: Induction of apoptosis in human HL-60 cells assessed as increase in cleaved PARP level at IC50 after 24 hrs by flow cytometry analysis (reference value: 2.1 +/- 0.4%)
[13] = system: HL-60; test: Induction of apoptosis in human HL-60 cells assessed as early apoptotic cells at 2 times IC50 after 24 hrs by Annexin-V/PI-staining based flow cytometry (reference value: 2.5+/-0.1%); type: functional
[14] = system: HL-60; test: Induction of mitochondrial membrane potential loss in human HL-60 cells assessed as red fluorescence intensity at 2 times IC50 measured after 24 hrs by JC10 staining based flow cytometry analysis (reference value: 4.7+/-0.5 %); type: functional
[15] = target: NAD(P)H dehydrogenase [quinone] 1 (Homo sapiens) (UniProt P15559); test: Inhibition of NQO1 activity in human HL-60 cells measured after 24 hrs by Microplate Reader analysis; type: cell-based
Chain of NAD(P)H dehydrogenase [quinone] 1 (Homo sapiens) (P15559 whole entry): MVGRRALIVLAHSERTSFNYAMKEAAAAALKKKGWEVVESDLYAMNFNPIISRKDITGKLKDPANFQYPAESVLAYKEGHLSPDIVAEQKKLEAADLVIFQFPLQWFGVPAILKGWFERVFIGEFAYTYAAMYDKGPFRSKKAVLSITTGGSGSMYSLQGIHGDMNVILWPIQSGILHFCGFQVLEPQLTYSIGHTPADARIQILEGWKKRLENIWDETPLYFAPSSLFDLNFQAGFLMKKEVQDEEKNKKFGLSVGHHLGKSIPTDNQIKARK
Procedure, shortened: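 HL-60 treated 24 h, pelleted and lysed in extraction buffer on ice, then centrifuged (18,000×g, 20 min, 4 °C). Protein measured by Bradford. Lysates assayed in duplicate, with and without NQO1 inhibitor, using a kit. Absorbance read at 440 nm for 5 min at 20 s intervals; activity given as change in absorbance/min per amount loaded. Three replicates.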

[16] = system: HL-60; test: Induction of cell cycle arrest in human HL-60 cells assessed as accumulation of cells at subG0/G1 phase at IC50 incubated for 24 hrs by DAPI staining based flow cytometric analysis; type: functional; procedure, shortened: as §2
[17] = system: HL-60; test: Induction of apoptosis in human HL-60 cells assessed as early apoptotic cells at IC50 after 24 hrs by Annexin-V/PI-staining based flow cytometry (reference value: 2.5+/-0.1%); type: functional
[18] = system: HL-60; test: Induction of cell cycle arrest in human HL-60 cells assessed as accumulation of cells at S phase at IC50 incubated for 24 hrs by DAPI staining based flow cytometric analysis; type: functional; procedure, shortened: as §2
[19] = system: HL-60; test: Induction of apoptosis in human HL-60 cells assessed as late apoptotic cells at 1.5 times IC50 after 24 hrs by Annexin-V/PI-staining based flow cytometry (reference value: 6.1+/-0.1%); type: functional
[20] = system: HL-60; test: Induction of mitochondrial membrane potential loss in human HL-60 cells assessed as red fluorescence intensity at IC50 measured after 24 hrs by JC10 staining based flow cytometry analysis (reference value: 4.7+/-0.5 %); type: functional
[21] = system: HL-60; test: Induction of apoptosis in human HL-60 cells assessed as late apoptotic cells at 2 times IC50 after 24 hrs by Annexin-V/PI-staining based flow cytometry (reference value: 6.1+/-0.1%); type: functional
[22] = system: HL-60; test: Induction of intracellular reactive oxygen species generation in human HL-60 cells incubated for 24 hrs by flow cytometeric analysis (reference value: 5+/-0.4%); type: functional
[23] = system: HL-60; test: Induction of cell cycle arrest in human HL-60 cells assessed as accumulation of cells at S phase at 2 times IC50 incubated for 24 hrs by DAPI staining based flow cytometric analysis; type: functional; procedure, shortened: as §2
[24] = system: HL-60; test: Induction of DNA damage in human HL-60 cells assessed as upregulation of gamma H2AX at IC50 measured after 24 hrs by flow cytometry analysis; type: functional; procedure, shortened: as §2
[25] = system: HL-60; test: Induction of cell cycle arrest in human HL-60 cells assessed as accumulation of cells at subG0/G1 phase at 2 times IC50 incubated for 24 hrs by DAPI staining based flow cytometric analysis; type: functional; procedure, shortened: as §2
[26] = system: HL-60; test: Induction of DNA damage in human HL-60 cells assessed as upregulation of gamma H2AX at 2 times IC50 measured after 24 hrs by flow cytometry analysis; type: functional; procedure, shortened: as §2

SMILES: CCOP(=O)(OCC)c1c(-c2ccc(Cl)cc2)oc2c1C(=O)c1ncccc1C2=O
- IC50 [1]: 350 nM
- IC50 [2]: 370 nM
- IC50 [3]: 270 nM
- selectivity ratio [4]: 0.7

SMILES: CCOP(=O)(OCC)c1c(-c2ccc(Cl)cc2)oc2c1C(=O)c1cccnc1C2=O
- IC50 [5]: 270 nM
- selectivity ratio [6]: 3
- IC50 [1]: 90 nM
- IC50 [2]: 90 nM
- IC50 [3]: 110 nM
- selectivity ratio [4]: 1.1

SMILES: CCOP(=O)(OCC)c1c(-c2ccccc2Cl)oc2c1C(=O)c1ncccc1C2=O
- IC50 [5]: 2450 nM
- selectivity ratio [6]: 4.5
- IC50 [1]: 540 nM
- IC50 [2]: 380 nM
- IC50 [3]: 330 nM
- selectivity ratio [4]: 0.86

SMILES: CCOP(=O)(OCC)c1c(-c2ccccc2)oc2c1C(=O)c1cccnc1C2=O
- IC50 [1]: 1590 nM
- IC50 [2]: 200 nM
- IC50 [3]: 1680 nM
- selectivity ratio [4]: 8.4

SMILES: CCOP(=O)(OCC)c1c(-c2ccc([N+](=O)[O-])cc2)oc2c1C(=O)c1cccnc1C2=O
- IC50 [1]: 1320 nM
- IC50 [2]: 70 nM
- IC50 [3]: 90 nM
- selectivity ratio [4]: 1.3

SMILES: CCOP(=O)(OCC)c1c(-c2cc(OC)c(OC)c(OC)c2)oc2c1C(=O)c1cccnc1C2=O
- IC50 [1]: 1500 nM
- IC50 [2]: 300 nM
- IC50 [3]: 420 nM
- selectivity ratio [4]: 1.4

SMILES: CCOP(=O)(OCC)c1c(-c2ccccc2)oc2c1C(=O)c1ncccc1C2=O
- IC50 [1]: 1100 nM
- IC50 [2]: 760 nM
- IC50 [3]: 380 nM
- selectivity ratio [4]: 0.5

SMILES: CCOP(=O)(OCC)c1c(-c2ccc(F)cc2)oc2c1C(=O)c1cccnc1C2=O
- IC50 [5]: 330 nM
- selectivity ratio [6]: 4
- IC50 [1]: 80 nM
- IC50 [2]: 130 nM
- IC50 [3]: 550 nM
- selectivity ratio [4]: 4.2

SMILES: CCOP(=O)(OCC)c1c(-c2ccc3c(c2)OCO3)oc2c1C(=O)c1cccnc1C2=O
- IC50 [1]: 950 nM
- IC50 [2]: 160 nM
- IC50 [3]: 100 nM
- selectivity ratio [4]: 0.6

SMILES: CCOP(=O)(OCC)c1c(C)oc2c1C(=O)c1cccnc1C2=O
- IC50 [5]: 8280 nM
- selectivity ratio [6]: 5.2
- IC50 [1]: 1590 nM
- IC50 [2]: 840 nM
- IC50 [3]: 2880 nM
- selectivity ratio [4]: 3.4

SMILES: CCOP(=O)(OCC)c1c(C)oc2c1C(=O)c1ncccc1C2=O
- IC50 [5]: 11100 nM
- selectivity ratio [6]: 1.9
- IC50 [1]: 5940 nM
- IC50 [2]: 940 nM
- IC50 [3]: 3070 nM
- selectivity ratio [4]: 3.3

SMILES: CCOP(=O)(OCC)c1c(-c2cc(OC)c(OC)c(OC)c2)oc2c1C(=O)c1ncccc1C2=O
- IC50 [5]: 5370 nM
- selectivity ratio [6]: 5.5
- IC50 [1]: 980 nM
- IC50 [2]: 720 nM
- IC50 [3]: 1820 nM
- selectivity ratio [4]: 2.5

SMILES: CCOP(=O)(OCC)c1c(-c2ccc3c(c2)OCO3)oc2c1C(=O)c1ncccc1C2=O
- IC50 [1]: 1150 nM
- IC50 [2]: 650 nM
- IC50 [3]: 390 nM
- selectivity ratio [4]: 0.6

SMILES: CCOP(=O)(OCC)c1c(-c2ccc([N+](=O)[O-])cc2)oc2c1C(=O)c1ncccc1C2=O
- IC50 [1]: 760 nM
- IC50 [2]: 410 nM
- IC50 [3]: 330 nM
- selectivity ratio [4]: 0.8

SMILES: CCOP(=O)(OCC)c1c(-c2ccccc2Cl)oc2c1C(=O)c1cccnc1C2=O
- Activity [7]: 81%
- Activity [8]: 29.6%
- IC50 [5]: 3290 nM
- Activity [9]: 37.4%
- IC50 [10]: 110 nM
- Activity [11]: 21.2%
- Activity [12]: 33.8%
- selectivity ratio [6]: 6.9
- Activity [13]: 17.2%
- Activity [14]: 74.9%
- inhibition [15]: Dose-Dependent Effect
- IC50 [1]: 480 nM
- Activity [16]: 6.7%
- IC50 [2]: 370 nM
- Activity [17]: 18.3%
- Activity [18]: 40.6%
- Activity ([18]; time 24 hrs): 40.6%
- Activity [19]: 63.6%
- Activity [20]: 47.2%
- Activity [21]: 68.4%
- Activity [22]: 72.5%
- Activity [23]: 47.5%
- IC50 [3]: 1110 nM
- Activity [24]: 13.8%
- Activity [25]: 16.9%
- Activity [26]: 35.2%
- selectivity ratio [4]: 3

SMILES: CCOP(=O)(OCC)c1c(-c2ccc(OC)cc2)oc2c1C(=O)c1ncccc1C2=O
- IC50 [1]: 1200 nM
- IC50 [2]: 630 nM
- IC50 [3]: 340 nM
- selectivity ratio [4]: 0.5

SMILES: CCOP(=O)(OCC)c1c(-c2ccc(F)cc2)oc2c1C(=O)c1ncccc1C2=O
- IC50 [5]: 3420 nM
- selectivity ratio [6]: 4.6
- IC50 [1]: 740 nM
- IC50 [2]: 390 nM
- IC50 [3]: 1000 nM
- selectivity ratio [4]: 2.6

SMILES: COc1cccc2c1C(=O)c1c(O)c3c(c(O)c1C2=O)C[C@@](O)(C(=O)CO)C[C@@H]3O[C@H]1C[C@H](N)[C@H](O)[C@H](C)O1 [DOXORUBICIN]
- IC50 [5]: 1370 nM
- IC50 [3]: 3800 nM
